ChEMBL document CHEMBL1132226, “1,2,5-Oxadiazole N-oxide derivatives and related compounds as potential antitrypanosomal drugs: structure-activity relationships” (1999)

Legend:
[1] = test system: Trypanosoma cruzi; experiment: In vitro antitrypanosomal activity against Trypanosoma cruzi epimastigotes at dose 25 uM; type: functional
Outline: (§1)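 T. cruzi Tulahuen 2 epimastigotes were grown at 28 °C in axenic BHI-tryptose medium with 10% fetal calf serum. Inocula came from a 10-day stationary culture, starting at 1 × 10⁶ cells/mL. Compound was added from a DMSO stock before inoculation, with final DMSO ≤0.4%; controls had 0.4% DMSO and no drug. Growth was read as A600 daily. Percent inhibition = {1 − [(Ap − A0p)/(Ac − A0c)]} × 100, using day-5 versus day-0 absorbances. Values are the mean of three experiments.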

[2] = test system: Trypanosoma cruzi; experiment: (§2) The compound was tested in vitro for antitrypanosomal activity against Trypanosoma cruzi epimastigotes at a dose of 25 uM; type: functional; outline: as §1
[3] = test system: Trypanosoma cruzi; experiment: as §2

CN(C)CCCNC(=O)N/N=C/c1ccc2no[n+]([O-])c2c1
inhibition at 25 µM [1]: 11%

CCCCCCNC(=O)N/N=C/c1ccc2no[n+]([O-])c2c1
inhibition at 25 µM [1]: 55%

CCCCCCNC(=O)N/N=C/c1no[n+]([O-])c1C
inhibition at 25 µM [1]: 3%

CCCCNC(=O)N/N=C/c1c(C)[n+]([O-])c2ccccc2[n+]1[O-]
inhibition at 25 µM [1]: 6%

O=C(NCCCN1CCOCC1)c1ccc2no[n+]([O-])c2c1
inhibition at 25 µM [1]: 19%

[O-][n+]1onc(-c2ccccc2)c1CNCCCN1CCOCC1
inhibition at 25 µM [1]: 38%

CCCCNC(=O)N/N=C/c1ccc2c(c1)[n+]([O-])c(C)c(C)[n+]2[O-]
inhibition at 25 µM [1]: 0%

CCCCNC(=O)c1ccc2no[n+]([O-])c2c1
inhibition at 25 µM [1]: 90%

CCN(CC)CCCNCc1c(-c2ccccc2)no[n+]1[O-]
inhibition at 25 µM [1]: 22%

CCCCNC(=O)NNCc1ccc2no[n+]([O-])c2c1
inhibition at 25 µM [1]: 55%

CCCCCCNC(=O)c1ccc2nonc2c1
inhibition at 25 µM [2]: 10%

CCCCCCNC(=O)c1ccc2no[n+]([O-])c2c1
inhibition at 25 µM [1]: 79%

CCCCCCNC(=O)N/N=C/c1c(-c2ccccc2)no[n+]1[O-]
inhibition at 25 µM [1]: 53%

CCCCNC(=O)N/N=C/c1no[n+]([O-])c1C
inhibition at 25 µM [1]: 0%

CC1CS(=O)(=O)CCN1/N=C/c1ccc([N+](=O)[O-])o1 (stereo not drawn) [NIFURTIMOX]
inhibition at 25 µM [3]: 100%

Cc1c(CNCCCN2CCCCC2)no[n+]1[O-]
inhibition at 25 µM [1]: 0%

CCCCNC(=O)N/N=C/c1ccc2c(c1)[n+]([O-])cc[n+]2[O-]
inhibition at 25 µM [1]: 23%

O=C(NCCCN1CCCCC1)c1ccc2no[n+]([O-])c2c1
inhibition at 25 µM [1]: 45%

CCN(CC)CCCNC(=O)N/N=C/c1ccc2no[n+]([O-])c2c1
inhibition at 25 µM [1]: 8%

CCCCNC(=O)N/N=C/c1ccc2c(c1)[n+]([O-])c(C#N)c(N)[n+]2[O-]
inhibition at 25 µM [1]: 17%

CN(C)CCCNC(=O)c1ccc2no[n+]([O-])c2c1
inhibition at 25 µM [1]: 15%

CCCCNC(=O)N/N=C/c1ccc2no[n+]([O-])c2c1
inhibition at 25 µM [1]: 45%

CCCCNCc1ccc2no[n+]([O-])c2c1
inhibition at 25 µM [1]: 21%

Cc1c(CNCCCN2CCOCC2)no[n+]1[O-]
inhibition at 25 µM [1]: 0%

CCCCNC(=O)N/N=C/c1ccc2nonc2c1
inhibition at 25 µM [1]: 0%

CCCCNC(=O)c1ccc2nonc2c1
inhibition at 25 µM [2]: 0%

CCCCNC(=O)N/N=C/c1c(-c2ccccc2)no[n+]1[O-]
inhibition at 25 µM [1]: 17%

CCN(CC)CCCNC(=O)c1ccc2no[n+]([O-])c2c1
inhibition at 25 µM [1]: 17%
